A selection: hits, their analogues and other compounds. The true share with any hit is near 2%.
HCV NS3 hel inh – inhibitors of HCV NS3 helicase, primary screen, biochemical, Cy5 molecular beacon fluorescence | NS3 helicase DNA unwinding | inhibition, % at 10.9 µM | 290,000 tested, 0.56% active;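 active = inhibition above the mean of all tested compounds plus 3 SD, set per campaign, cut at about 35% in these data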;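 also: 0% = DMSO wells and 100% = thioflavine S control wells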
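Control set: DMSO versus 110 µM thioflavine S; Material: NS3 helicase fragment of HCV; Measured by: Cy5 fluorescence at 0 and 60 min, beacon hairpin quenching; Read-out basis: percent inhibition from t60/t0 fluorescence ratio; Times: reaction time 60 min, 25 °C; Repeats: single replicate; Compound dosing: single dose, 10.9 µM nominal final, DMSO 0.8% final.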
EBNA-1 inh – EBNA-1 DNA-binding inhibitors, primary screen, biochemical, fluorescence polarization. AID 1950, 2009. inhibition, % at 14.8 µM. 300,000 tested, 0.34% active; in the data active = inhibition above about 28%
DNA FID counter – compounds displacing fluorescent DNA intercalator, primary screen, artefact control for HCV NS3 helicase inhibitor project, biochemical, FID fluorescence; DNA fluorescent intercalator displacement; inhibition, % at 7.9 µM; 290,000 tested, 0.17% active; in the data active = inhibition above about 37%;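 also: 0% = vehicle and 100% = reference compound; higher means more ethidium bromide displaced from hairpin DNA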
ZTA counter – counter-screen for EBNA-1 inhibitors: inhibitors of Epstein-Barr virus ZTA; ZTA-DNA binding, fluorescence polarization; inhibition, % at 11 µM; 320,000 tested, 0.15% active; AID 2234; in the data active = inhibition above about 33%
Target sequence (P03206 whole entry, looked up): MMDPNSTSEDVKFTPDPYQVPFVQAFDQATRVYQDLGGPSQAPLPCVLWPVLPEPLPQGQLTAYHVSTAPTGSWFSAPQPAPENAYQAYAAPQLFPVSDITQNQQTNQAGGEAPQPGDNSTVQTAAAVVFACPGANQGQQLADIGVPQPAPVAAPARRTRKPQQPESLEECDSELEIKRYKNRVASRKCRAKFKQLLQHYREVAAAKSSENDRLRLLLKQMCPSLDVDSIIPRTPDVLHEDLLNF
GPR7 antagonist – GPR7 receptor antagonists, primary screen, cell-based, fluorescence, single concentration; inhibition, % at 4.4 µM; GPR7-expressing cells, fluorescence antagonist assay; Neuropeptides B/W receptor type 1 (Homo sapiens), P48145; 290,000 tested, 1.1% active; in the data active = inhibition above about 16%, passing the limit was not always enough;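 also: cells stimulated with the agonist NPW; 0% = agonist with vehicle and 100% = vehicle without agonist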
Target sequence (P48145 whole entry, looked up): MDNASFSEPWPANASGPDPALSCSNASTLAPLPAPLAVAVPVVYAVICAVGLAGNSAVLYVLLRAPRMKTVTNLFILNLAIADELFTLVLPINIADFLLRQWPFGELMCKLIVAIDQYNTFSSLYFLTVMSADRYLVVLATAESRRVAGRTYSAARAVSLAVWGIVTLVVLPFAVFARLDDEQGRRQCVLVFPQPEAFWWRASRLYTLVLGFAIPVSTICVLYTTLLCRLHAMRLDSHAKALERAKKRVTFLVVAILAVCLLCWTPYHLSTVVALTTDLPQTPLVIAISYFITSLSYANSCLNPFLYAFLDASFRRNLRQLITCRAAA
GPR7 antag cf – GPR7 receptor antagonists, confirmation, cell-based, fluorescence, single concentration; shares compounds with GPR7 antagonist; GPR7-expressing cells, calcium fluorescence antagonist mode; inhibition, % at 4.4 µM; 2,400 tested, 52% active; in the data active = inhibition above about 24%;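 also: stimulated with the GPR7 agonist NPW; 0% = agonist plus vehicle and 100% = vehicle alone without agonist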
MCHR1 antag – MCHR1 antagonists in cells, counter-screen for GPR7 antagonist project, cell-based, fluorescence, human; shares compounds with GPR7 antagonist; MCHR1-expressing cells, fluorescence antagonist assay; inhibition, % at 4.4 µM; 2,400 tested, 62% active; AID 2148, 2009; in the data active = inhibition above about 22%;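 also: 0% = vehicle with agonist and 100% = vehicle without agonist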
* = called active by the depositor; . = not tested or not shown.

SMILES	HCV NS3 hel inh	EBNA-1 inh	DNA FID counter	ZTA counter	GPR7 antagonist	GPR7 antag cf	MCHR1 antag
Cc1ccc(C)c(N/C(N)=N/c2nc(C)cc(C)n2)c1	-10	-11	3	5	61*	66*	71*
COc1ccccc1CNC(=O)COC(=O)c1cccc(S(=O)(=O)N2CCCC2)c1	-4	1	-9	-1	-16	.	.
COc1cccc2c1-c1c(O)cccc1C2=O	7	0	11	27	-7	.	.
COc1cccc(CNC(=O)c2cc(S(=O)(=O)N3CCOCC3)ccc2N2CCCC2)c1	.	.	.	0	.	.	.
CC1CCCC(NC(=S)Nc2ccc(SC(F)F)cc2)C1C (stereo unspecified)	9	-9	-5	-3	45*	32*	54*
CN1C(=O)C(CC(=O)Nc2ccc(F)cc2)N(CCCc2ccccc2)C1=S (stereo unspecified)	1	8	-8	5	26*	24*	41*
O=C(c1ccc2c(c1)OCO2)N(Cc1cccs1)C1(C(=O)NC2CCCCC2)CCCCC1	4	8	-20	26	31*	40*	59*
COc1ccc(Cl)cc1N(C(=O)c1ccco1)C(C(=O)NC1CCCC1)c1cccnc1 (stereo unspecified)	16	-9	-39	-34	23*	9	2
CN1CCN(c2ccc(Cl)cc2NC(=O)c2cccc(S(=O)(=O)N(C)C)c2)CC1	-62	8	27	-2	24*	16	13
CCc1noc(C)c1C(=O)N1CCN(S(=O)(=O)c2ccccc2C(F)(F)F)CC1	.	.	.	3	.	.	.
O=C(CN1C(=O)c2ccccc2C1=O)Nc1ccccc1F	21	-4	1	3	21*	-10	38*
COCCNC(=S)N1CCC(NC(=O)Nc2ccc(C)cc2)CC1	4	-7	-5	0	-4	.	.
CSCCC(NS(=O)(=O)c1ccc(C)cc1)C(=O)NC1CCCCCC1 (stereo unspecified)	.	-5	.	-9	.	.	.
CCCC(=O)Nc1cccc(-c2cn3cccnc3n2)c1	-7	-13	1	10	68*	8	5
CCc1ccc(-c2cc(C)no2)cc1S(=O)(=O)NCc1ccccc1OC	4	-11	-28	8	31*	7	31*
CCOc1ccc(CNc2ccc(N3CCN(Cc4ccccc4)CC3)cc2)cc1	-61	-7	11	-8	-3	.	.
Cc1ccc2c(c1)CCCN2C(=O)c1cc(C)on1	5	1	-3	22	-8	.	.
COc1ccc(NC(=O)CCCNC(=O)Cn2cnc3sc(C)c(C)c3c2=O)cc1OC	18	3	-26	-15	-9	.	.
Cc1cccc(OCCNc2ccc([N+](=O)[O-])cn2)c1	-19	0	6	-4	32*	48*	39*
COc1cccc(CN(C)C(=O)c2ccc(OCC(=O)N3CCOCC3)c(OC)c2)c1	.	.	.	3	.	.	.
CC(C)(C)c1ccc(C(=O)NC(=O)COC(=O)CCS(=O)(=O)c2ccccc2)cc1	.	.	.	19	.	.	.
CCC(C)(C(=O)NC1CCCCC1)N(C(=O)c1ccccn1)c1ccccc1 (stereo unspecified)	12	0	-28	-10	3	.	.
Cc1ccc2[nH]c3c(c2c1)CCc1cn[nH]c1-3	-5	0	18	-5	23*	8	24*
CCCCn1c(NS(=O)(=O)c2ccccc2)c(S(=O)(=O)c2ccc(C)cc2)c2nc3ccccc3nc21	13	18	-5	16	31*	35*	41*
Nc1nc(Cl)cc(N2CCC(c3cc(-c4ccc(Cl)cc4)n[nH]3)CC2)n1	-37	14	-23	7	38*	26*	72*
SMILES	HCV NS3 hel inh	EBNA-1 inh	DNA FID counter	ZTA counter	GPR7 antagonist	GPR7 antag cf	MCHR1 antag
C/C(=C\c1ccc(N)cc1)c1nc2ccccc2[nH]1	8	10	-6	25	-2	.	.
Cc1cc(C)nc(N/N=C/c2ccccc2Cl)n1	5	0	-9	-16	23*	2	8
CC(C)(C)C(=O)NC1(C(F)(F)F)NC(=O)N(Cc2ccccc2)C1=O (stereo unspecified)	-4	-4	-5	1	25*	0	9
COc1ccc(NC(=O)CCc2nnc3ccc(N4CCN(c5cccc(OC)c5)CC4)nn23)cc1	-23	-8	-62	9	25*	1	33*
COc1cc(C)cc2oc(=O)c(CC(=O)N3CCN(C(=O)C4COc5ccccc5O4)CC3)c(C)c12 (stereo unspecified)	-17	8	-53	11	-10	.	.
COCCCn1c(=O)c2ccccc2n(CC(=O)Nc2ccc3c(c2)OCCO3)c1=O	-12	-6	-22	-6	-12	.	.
COC(=O)c1ccc(OCC2c3cc(OC)c(OC)cc3CCN2C(=O)C2CC2)cc1 (stereo unspecified)	-8	6	-35	-2	27*	43*	29*
N=c1c(C(=O)NC2CCCCC2)cc2c(=O)n3ccccc3nc2n1CC1CCCO1 (stereo unspecified)	-2	-6	-1	11	21*	27*	19
CC(C)C(NC(=O)c1ccccc1)C(=O)NCc1ccccn1 (stereo unspecified)	-9	-11	-3	-9	35*	-16	11
CC(C)NC(=O)NC(=O)CSc1nnc(COc2ccccc2F)n1C(C)C1CC2CCC1C2 (stereo unspecified)	-20	-2	-33	-17	32*	28*	54*
C=CCN1C(=O)/C(=c2\sc3nc(=O)c(Cc4ccccc4)nn3c2=O)c2ccccc21	16	9	-28	-9	-24	.	.
COc1ccc(NC(=O)c2cc3c(CO)cnc(C)c3oc2=Nc2cc(OC)cc(OC)c2)cc1	0	-12	-11	-6	37*	-21	-3
COc1ccc(NC(=S)NC(=O)Cc2ccccc2)c(OC)c1	-3	-6	-10	-3	-4	.	.
CCCCC1(C)NC(=O)N(CC(=O)Nc2cc(S(=O)(=O)N3CCOCC3)ccc2Cl)C1=O (stereo unspecified)	.	.	.	1	.	.	.
O=C(N/N=C/c1c[nH]c2ccccc12)c1cc(-c2ccc(-c3ccccc3)cc2)n[nH]1	-20	-8	-4	4	9	.	.
O=[N+]([O-])c1ccc(Cl)c(CN2CCN(c3ncccn3)CC2)c1	-3	-9	-8	-2	-9	.	.
C=CCN1C(=O)CSc2ccc(C(=O)NCc3cccs3)cc21	0	13	-14	-6	28*	10	13
CCCCNc1c2c3c(cccc3n(C)c1=O)C(=O)c1ccccc1-2	-1	1	-6	17	21*	65*	81*
OC(C#CCCN1CCCCC1)(c1ccccc1)c1ccccc1	-6	1	12	-15	22*	-8	6
CC(C)C[C@H]1CN=C(Nc2ccccc2)N1CC1CCC(C)CC1 (stereo partly specified)	-39	13	10	18	33*	30*	22*
